Experimental data as given in ChEMBL document CHEMBL3120088, “Discovery of selective small molecule type III phosphatidylinositol 4-kinase alpha (PI4KIIIα) inhibitors as anti hepatitis C (HCV) agents” (J Med Chem, 2014).
Activity calls are given as the source filed them. The calls are words filed in the database; no cut-off is given here.

Key:
[1] = Inhibition of PI3Kalpha (1 to 1068)/6xHis-tagged p85 (1 to 724) (unknown origin) using diC8-PIP2 as substrate preincubated for 30 mins followed by substrate addition measured after 45 to 60 mins; parameters: species or system Homo sapiens
[2] = Inhibition of PI3Kdelta (1 to 1044)/6xHis-tagged p85 (1 to 724) (unknown origin) using diC8-PIP2 as substrate preincubated for 30 mins followed by substrate addition measured after 45 to 60 mins; parameters: species or system Homo sapiens
[3] = target: T1, Phosphatidylinositol 4-kinase alpha (Homo sapiens, UniProt P42356); assay: Inhibition of GST-tagged PI4K-alpha (1 to 2044) (unknown origin) using D-myo-phosphatidylinositol as substrate preincubated for 30 mins followed by substrate addition measured after 180 mins by luminescence assay
Target sequence in this assay (P42356 whole entry): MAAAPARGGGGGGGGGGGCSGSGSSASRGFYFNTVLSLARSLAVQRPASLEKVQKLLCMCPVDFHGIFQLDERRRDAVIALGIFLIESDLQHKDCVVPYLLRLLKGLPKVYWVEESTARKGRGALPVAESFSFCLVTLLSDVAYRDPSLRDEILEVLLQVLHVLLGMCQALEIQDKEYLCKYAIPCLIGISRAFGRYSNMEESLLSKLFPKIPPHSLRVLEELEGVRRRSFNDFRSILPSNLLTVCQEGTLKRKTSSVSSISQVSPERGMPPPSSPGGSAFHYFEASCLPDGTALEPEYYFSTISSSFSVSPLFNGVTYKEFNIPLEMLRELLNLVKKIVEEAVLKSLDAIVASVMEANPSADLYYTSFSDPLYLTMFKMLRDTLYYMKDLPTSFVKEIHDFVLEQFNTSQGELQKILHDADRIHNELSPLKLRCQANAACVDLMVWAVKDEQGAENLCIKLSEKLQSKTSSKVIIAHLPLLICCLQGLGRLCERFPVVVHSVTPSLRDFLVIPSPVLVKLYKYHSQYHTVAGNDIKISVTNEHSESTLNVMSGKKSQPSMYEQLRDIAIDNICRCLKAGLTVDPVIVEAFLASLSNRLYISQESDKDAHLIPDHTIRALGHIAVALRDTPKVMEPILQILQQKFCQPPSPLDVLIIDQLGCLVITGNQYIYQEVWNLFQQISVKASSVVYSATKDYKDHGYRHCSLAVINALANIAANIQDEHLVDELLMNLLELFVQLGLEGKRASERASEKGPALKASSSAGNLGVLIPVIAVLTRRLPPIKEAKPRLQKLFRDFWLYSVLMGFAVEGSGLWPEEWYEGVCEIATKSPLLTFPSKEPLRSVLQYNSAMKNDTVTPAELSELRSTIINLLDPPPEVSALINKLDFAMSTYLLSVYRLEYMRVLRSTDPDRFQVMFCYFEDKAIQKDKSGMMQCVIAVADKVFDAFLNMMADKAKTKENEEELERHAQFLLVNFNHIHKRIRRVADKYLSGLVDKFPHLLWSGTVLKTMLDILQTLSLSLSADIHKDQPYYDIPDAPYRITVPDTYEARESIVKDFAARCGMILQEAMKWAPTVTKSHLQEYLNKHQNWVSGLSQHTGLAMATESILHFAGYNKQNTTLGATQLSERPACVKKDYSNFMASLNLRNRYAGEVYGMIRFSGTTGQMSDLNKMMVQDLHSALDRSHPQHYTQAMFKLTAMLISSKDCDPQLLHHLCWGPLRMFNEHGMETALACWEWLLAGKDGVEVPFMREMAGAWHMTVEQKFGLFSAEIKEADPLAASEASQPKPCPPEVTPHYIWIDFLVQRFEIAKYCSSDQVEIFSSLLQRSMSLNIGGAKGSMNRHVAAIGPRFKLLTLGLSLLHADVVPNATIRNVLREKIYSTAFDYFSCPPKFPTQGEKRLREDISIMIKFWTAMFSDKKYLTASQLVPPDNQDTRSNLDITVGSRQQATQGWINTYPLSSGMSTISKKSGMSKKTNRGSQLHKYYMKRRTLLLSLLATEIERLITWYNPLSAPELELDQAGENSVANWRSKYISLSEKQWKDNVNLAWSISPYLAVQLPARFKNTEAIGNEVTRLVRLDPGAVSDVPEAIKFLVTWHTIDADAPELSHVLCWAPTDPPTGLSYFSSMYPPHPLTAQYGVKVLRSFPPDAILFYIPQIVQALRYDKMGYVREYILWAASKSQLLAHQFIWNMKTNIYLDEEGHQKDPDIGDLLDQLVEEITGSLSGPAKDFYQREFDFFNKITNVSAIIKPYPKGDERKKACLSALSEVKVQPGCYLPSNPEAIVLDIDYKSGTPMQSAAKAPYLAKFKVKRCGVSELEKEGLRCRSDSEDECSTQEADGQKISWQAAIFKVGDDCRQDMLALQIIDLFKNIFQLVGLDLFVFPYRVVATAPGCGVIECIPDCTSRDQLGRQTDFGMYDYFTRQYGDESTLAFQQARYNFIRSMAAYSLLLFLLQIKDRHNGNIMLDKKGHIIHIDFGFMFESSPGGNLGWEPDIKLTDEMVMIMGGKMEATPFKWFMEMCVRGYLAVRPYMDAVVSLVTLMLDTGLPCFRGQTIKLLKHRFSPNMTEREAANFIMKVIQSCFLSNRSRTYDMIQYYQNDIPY

[4] = (§1) Tmax in Sprague-Dawley rat at 5 mg/kg, po; assay type: ADME, organism-based; parameters: dose 5 mg/kg, route oral; conditions: Sprague-Dawley, in vivo
Summary of the method: (§2)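 Rats were given a single dose of compound formulated in DMSO/cyclodextrin, either intravenously at 1 mg/kg or orally at 5 mg/kg. Each parameter comes from the matching route arm. Dose-normalized AUC is expressed as h kg ng mL⁻¹ mg⁻¹.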

[5] = (§3) Cmax in Sprague-Dawley rat at 5 mg/kg, po; assay type: ADME, organism-based; parameters: dose 5 mg/kg, route oral; conditions: Sprague-Dawley, in vivo; summary of the method: as §2
[6] = target: Phosphatidylinositol 4,5-bisphosphate 3-kinase catalytic subunit gamma isoform (Homo sapiens, UniProt P48736)
Phosphatidylinositol 4,5-bisphosphate 3-kinase catalytic subunit gamma isoform, sequence (P48736 whole entry, canonical isoform): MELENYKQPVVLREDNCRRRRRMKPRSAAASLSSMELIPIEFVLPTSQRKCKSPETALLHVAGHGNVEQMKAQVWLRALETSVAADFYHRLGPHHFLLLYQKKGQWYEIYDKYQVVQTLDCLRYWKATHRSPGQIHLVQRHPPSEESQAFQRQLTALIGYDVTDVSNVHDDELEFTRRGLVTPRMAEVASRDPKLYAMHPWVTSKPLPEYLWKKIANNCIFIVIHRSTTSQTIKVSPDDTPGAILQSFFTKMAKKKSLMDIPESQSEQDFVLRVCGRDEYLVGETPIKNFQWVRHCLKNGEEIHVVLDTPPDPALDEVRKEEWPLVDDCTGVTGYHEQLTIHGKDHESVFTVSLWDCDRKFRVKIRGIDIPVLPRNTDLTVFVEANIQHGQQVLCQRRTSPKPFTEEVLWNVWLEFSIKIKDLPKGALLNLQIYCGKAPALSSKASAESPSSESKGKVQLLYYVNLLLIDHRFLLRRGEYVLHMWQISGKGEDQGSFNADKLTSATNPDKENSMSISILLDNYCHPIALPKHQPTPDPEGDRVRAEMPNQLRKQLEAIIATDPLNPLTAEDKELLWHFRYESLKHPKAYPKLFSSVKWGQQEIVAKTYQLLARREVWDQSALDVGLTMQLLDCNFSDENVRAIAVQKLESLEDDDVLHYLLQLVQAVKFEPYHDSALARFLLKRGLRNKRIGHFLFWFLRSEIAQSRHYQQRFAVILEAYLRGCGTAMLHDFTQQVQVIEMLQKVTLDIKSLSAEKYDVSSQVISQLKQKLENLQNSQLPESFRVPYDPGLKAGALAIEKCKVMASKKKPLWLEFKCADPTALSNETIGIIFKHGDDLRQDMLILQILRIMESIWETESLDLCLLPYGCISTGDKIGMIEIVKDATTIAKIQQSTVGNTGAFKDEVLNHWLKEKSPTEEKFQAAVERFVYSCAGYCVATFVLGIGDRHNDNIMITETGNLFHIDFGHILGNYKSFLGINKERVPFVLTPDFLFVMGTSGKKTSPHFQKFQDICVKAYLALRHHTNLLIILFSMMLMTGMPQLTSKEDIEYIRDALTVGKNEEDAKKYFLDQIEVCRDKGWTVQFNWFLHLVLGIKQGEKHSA

Hepatitis C virus [7] = assay: Antiviral activity against Hepatitis C virus genotype 1b expressed in ET cells after 48 hrs by luciferase reporter gene assay; assay type: functional, organism-based, Hepacivirus hominis; conditions: for pIC50: et
[8] = Inhibition of PI3Kbeta (1 to 1070)/6xHis-tagged p85 (1 to 724) (unknown origin) using diC8-PIP2 as substrate preincubated for 30 mins followed by substrate addition measured after 45 to 60 mins; parameters: species or system Homo sapiens
[9] = (§4) Oral bioavailability in Sprague-Dawley rat at 5 mg/kg; assay type: ADME, organism-based; conditions: Sprague-Dawley, in vivo; summary of the method: as §2
[10] = Inhibition of 6xHis-tagged PI4K-beta (13 to 828) 316 to 330 deletion mutant (unknown origin) using D-myo-phosphatidylinositol as substrate preincubated for 30 mins followed by substrate addition measured after 180 mins by luminescence assay; parameters: species or system Homo sapiens
[11] = AUC in Sprague-Dawley rat at 5 mg/kg, po; assay type: ADME, organism-based; parameters: dose 5 mg/kg, route oral; conditions: plasma; summary of the method: as §2
[12] = (§5) Half life in Sprague-Dawley rat at 5 mg/kg, po; assay type: ADME, organism-based; parameters: dose 5 mg/kg, route oral; conditions: Sprague-Dawley, in vivo; summary of the method: as §2
[13] = target: T1, Phosphatidylinositol 4-kinase alpha; assay: Competitive inhibition of GST-tagged PI4K-alpha (1 to 2044) (unknown origin) in presence of ATP
Hepatitis C virus [14] = assay: Antiviral activity against Hepatitis C virus genotype 2a expressed in human Huh-7 Lunet cells after 48 hrs by luciferase reporter gene assay; assay type: functional, organism-based, Hepacivirus hominis; conditions: for pIC50: huh-7
Hepatitis C virus [15] = assay: Antiviral activity against Hepatitis C virus genotype 1a expressed in ET cells after 48 hrs by luciferase reporter gene assay; assay type: functional, organism-based, Hepacivirus hominis, subtype 1a; conditions: for pIC50: et
[16] = Clearance in Sprague-Dawley rat at 1 mg/kg, iv; assay type: ADME, organism-based; parameters: dose 1 mg/kg, route intravenous; conditions: in vivo; summary of the method: as §2
[17] = Thermodynamic stability of the compound in DMSO assessed as decomposition at 80 degC after 6 days; assay type: physicochemical; conditions: 144 h
Rattus norvegicus [18] = assay: as §3; assay type: ADME, organism-based; parameters: dose 5 mg/kg, route oral; conditions: in vivo; summary of the method: as §2
[19] = Thermodynamic stability of the compound in DMSO assessed as interconversion at 80 degC after 6 days; assay type: physicochemical; conditions: 144 h
Rattus norvegicus [20] = assay: Dose normalized AUC in Sprague-Dawley rat at 1 mg/kg, iv; assay type: ADME, organism-based; parameters: dose 1 mg/kg, route intravenous; conditions: in vivo; summary of the method: as §2
Rattus norvegicus [21] = assay: Half life in Sprague-Dawley rat at 1 mg/kg, iv; assay type: ADME, organism-based; parameters: dose 1 mg/kg, route intravenous; conditions: in vivo; summary of the method: as §2
[22] = (§6) Volume of distribution at steady state in Sprague-Dawley rat at 1 mg/kg, iv; assay type: ADME, organism-based; parameters: dose 1 mg/kg, route intravenous; conditions: Sprague-Dawley, in vivo, read-out: Vdss; summary of the method: as §2
Rattus norvegicus [23] = assay: Dose normalized AUC in Sprague-Dawley rat at 5 mg/kg, po; assay type: ADME, organism-based; parameters: dose 5 mg/kg, route oral; conditions: in vivo; summary of the method: as §2
Mus musculus [24] = assay: Toxicity in mouse assessed as morbidity at 40 mg/kg/day; assay type: organism-based; conditions: in vivo
Summary of the method: (§7)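 Mouse repeat-dose toxicity study: 40 mg/kg/day given daily for 14 days. Endpoints were morbidity, mortality, test-article-related changes in stomach, thymus and spleen, and clinical pathology parameters.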

Mus musculus [25] = assay: Toxicity in mouse assessed as pathological changes in stomach at 40 mg/kg/day; assay type: organism-based; conditions: in vivo; summary of the method: as §7
[26] = Toxicity in mouse after 14 days; assay type: organism-based; conditions: in vivo; summary of the method: as §7
Mus musculus [27] = assay: Toxicity in mouse assessed as mortality at 40 mg/kg/day; assay type: organism-based; conditions: in vivo; summary of the method: as §7
Mus musculus [28] = assay: Toxicity in mouse assessed as pathological changes in thymus at 40 mg/kg/day; assay type: organism-based; conditions: in vivo; summary of the method: as §7
Rattus norvegicus [29] = assay: as §1; assay type: ADME, organism-based; parameters: dose 5 mg/kg, route oral; conditions: in vivo; summary of the method: as §2
Rattus norvegicus [30] = assay: as §6; assay type: ADME, organism-based; parameters: dose 1 mg/kg, route intravenous; conditions: in vivo; summary of the method: as §2
Rattus norvegicus [31] = assay: as §4; assay type: ADME, organism-based; conditions: in vivo; summary of the method: as §2
Rattus norvegicus [32] = assay: as §5; assay type: ADME, organism-based; parameters: dose 5 mg/kg, route oral; conditions: in vivo; summary of the method: as §2
Mus musculus [33] = assay: Toxicity in mouse assessed as pathological changes in spleen at 40 mg/kg/day; assay type: organism-based; conditions: in vivo; summary of the method: as §7
[34] = Hepatitis C virus, genotype 1b, ET, 48 h

COc1ncc(-c2ccc3nc(N)n(-c4ccccc4)c(=O)c3c2)cc1NS(=O)(=O)c1ccc(F)cc1F
pIC50 [1]: 8.2
pIC50 [2]: 8.2
IC50 [3]: 1.58 nM
Tmax [4]: 6 h
Cmax [5]: 3580 ng/mL
IC50 [6]: 3.98 nM
IC50 (Hepatitis C virus [7]; [34]): 0.501 nM
pIC50 [8]: 7
bioavailability [9]: 60%
pIC50 [10]: 7.2
AUC [11]: 60200 ng·h/mL
half-life [12]: 6.7 h

COc1ncc(-c2ccc3nc(N)c(-c4ccc(N5CCOCC5)cc4)cc3c2)cc1NS(=O)(=O)c1ccc(F)cc1F
inhibition [13]: Active
pIC50 [1]: 5.6
EC50 (Hepatitis C virus [14]; Hepatitis C virus, genotype 2a, Huh-7, 48 h): 20 nM
pIC50 [2]: 6.2
IC50 [3]: 39.8 nM
EC50 (Hepatitis C virus [15]; Hepatitis C virus, subtype 1a, ET, 48 h): 31.6 nM
Tmax [4]: 0.67 h
Cmax [5]: 1390 ng/mL
IC50 [6]: 631 nM
EC50 (Hepatitis C virus [7]; [34]): 3.98 nM
pIC50 [8]: 5
bioavailability [9]: 38%
pIC50 [10]: 5.5
AUC [11]: 5000 ng·h/mL
half-life [12]: 2.39 h

COc1ncc(-c2ccc3nc(N)n(-c4ccccc4)c(=O)c3c2)cc1NS(=O)(=O)c1ccccc1C
pIC50 [1]: 7.2
pIC50 [2]: 7.6
IC50 [3]: 1 nM
IC50 [6]: 39.8 nM
IC50 (Hepatitis C virus [7]; [34]): 0.398 nM
pIC50 [8]: 6.4
pIC50 [10]: 6.8

COc1ncc(-c2ccc3nc(N)n(-c4ccccc4C(F)(F)F)c(=O)c3c2)cc1S(=O)(=O)Nc1ccc(F)cc1F
pIC50 [2]: 5.5
IC50 [3]: 15.8 nM
pIC50 (Hepatitis C virus [15]): 7.7
IC50 [6]: 3160 nM
pIC50 (Hepatitis C virus [7]): 8.5
pIC50 [8]: 5
pIC50 [10]: 5.8

COc1ncc(-c2cnc3nc(N)c(-c4ccccc4)cc3c2)cc1NS(=O)(=O)c1ccc(F)cc1F
pIC50 [1]: 5.3
pIC50 [2]: 5.7
IC50 [3]: 631 nM
IC50 [6]: 6310 nM
IC50 (Hepatitis C virus [7]; [34]): 126 nM
pIC50 [8]: 6
pIC50 [10]: 5.4

COc1ncc(-c2ccc3nc(N)c(-c4ccccc4)nc3c2)cc1NS(=O)(=O)c1ccc(F)cc1F
pIC50 [1]: 7.1
pIC50 [2]: 7.8
IC50 [3]: 5.01 nM
IC50 [6]: 7.94 nM
IC50 (Hepatitis C virus [7]; [34]): 15.8 nM
pIC50 [8]: 6.7
pIC50 [10]: 6.9

COc1ncc(-c2ccc3nc(N)n(-c4ccccc4)c(=O)c3c2)cc1NS(=O)(=O)C(C)C
pIC50 [1]: 6.4
pIC50 [2]: 6.7
IC50 [3]: 126 nM
IC50 [6]: 501 nM
IC50 (Hepatitis C virus [7]; [34]): 31.6 nM
pIC50 [8]: 5.3
pIC50 [10]: 5.9

COc1ncc(-c2ccc3nc(N)n(-c4ccccc4C(C)C)c(=O)c3c2)cc1S(=O)(=O)Nc1ccc(F)cc1F
pIC50 [1]: 5.8
pIC50 [2]: 5.6
IC50 [3]: 31.6 nM
IC50 [6]: 1000 nM
IC50 (Hepatitis C virus [7]; [34]): 6.31 nM
pIC50 [8]: 4.8
pIC50 [10]: 6

COc1ncc(-c2ccc3nc(N)n(-c4ccccc4C(F)(F)F)c(=O)c3c2)cc1S(=O)(=O)Nc1ccc(F)cc1F (atropisomer aR)
clearance [16]: 2.5 mL/min/kg
pIC50 [1]: 5.5
pIC50 (Hepatitis C virus [14]): 7.1
Stability [17]: Stable
pIC50 [2]: 5
IC50 [3]: 126 nM
pIC50 (Hepatitis C virus [15]): 6.9
Tmax [4]: 3 h
Cmax (Rattus norvegicus [18]): 4429 ng/mL
Stability [19]: Stable
AUC/dose (Rattus norvegicus [20]): 7113 kg·ng·h/mL/mg
IC50 [6]: 3160 nM
t1/2 (Rattus norvegicus [21]): 3.5 h
pIC50 (Hepatitis C virus [7]): 7.8
pIC50 [8]: 4.8
Vd [22]: 0.55 L/kg
bioavailability [9]: > 100%
pIC50 [10]: 5.3
half-life [12]: 2.7 h
AUC/dose (Rattus norvegicus [23]): 9985 kg·ng·h/mL/mg

COc1ncc(-c2ccc3nc(N)n(-c4ccccc4C(F)(F)F)c(=O)c3c2)cc1S(=O)(=O)Nc1ccc(F)cc1F (atropisomer aS)
Activity (Mus musculus [24]): Toxic
pIC50 [1]: 5.6
pIC50 (Hepatitis C virus [14]): 7.9
Activity (Mus musculus [25]): Toxic
MTD at 336 h [26]: 50 mg/kg
pIC50 [2]: 5.6
Activity (Mus musculus [27]): Toxic
IC50 [3]: 5.01 nM
pIC50 (Hepatitis C virus [15]): 7.9
Activity (Mus musculus [28]): Toxic
Tmax (Rattus norvegicus [29]): 4.25 h
Cmax (Rattus norvegicus [18]): 1556 ng/mL
AUC/dose (Rattus norvegicus [20]): 3695 kg·ng·h/mL/mg
IC50 [6]: 2510 nM
t1/2 (Rattus norvegicus [21]): 1.3 h
pIC50 (Hepatitis C virus [7]): 8.6
pIC50 [8]: 5.1
Vdss (Rattus norvegicus [30]): 0.34 L/kg
F (Rattus norvegicus [31]): 98%
pIC50 [10]: 6
t1/2 (Rattus norvegicus [32]): 4 h
AUC/dose (Rattus norvegicus [23]): 3626 kg·ng·h/mL/mg
Activity (Mus musculus [33]): Toxic

COc1ncc(-c2ccc3nc(N)n(-c4ccccc4)c(=O)c3c2)cc1N(C)S(=O)(=O)c1ccc(F)cc1F
pIC50 [1]: 5.5
pIC50 [2]: 4.8
IC50 [3]: 3980 nM
IC50 [6]: 3980 nM
IC50 (Hepatitis C virus [7]; [34]): > 2000 nM
pIC50 [8]: 4.5
pIC50 [10]: 5

CCn1c(N)nc2ccc(-c3cnc(OC)c(S(=O)(=O)Nc4ccc(F)cc4F)c3)cc2c1=O
pIC50 [1]: 6.9
pIC50 [2]: 6.8
IC50 [3]: 39.8 nM
IC50 [6]: 158 nM
IC50 (Hepatitis C virus [7]; [34]): 20 nM
pIC50 [8]: 6.4
pIC50 [10]: 6

COc1ncc(-c2ccc3nc(N)n(-c4cccc(C(F)(F)F)c4)c(=O)c3c2)cc1S(=O)(=O)Nc1ccc(F)cc1F
pIC50 [1]: 6
pIC50 [2]: 6
IC50 [3]: 50.1 nM
IC50 [6]: 1580 nM
IC50 (Hepatitis C virus [7]; [34]): 79.4 nM
pIC50 [8]: 5
pIC50 [10]: 5.1

COc1ccc(-c2ccc3nc(N)n(-c4ccccc4)c(=O)c3c2)cc1NS(=O)(=O)c1ccc(F)cc1F
pIC50 [1]: 5.8
pIC50 [2]: 5.4
IC50 [3]: 316 nM
IC50 [6]: 316 nM
IC50 (Hepatitis C virus [7]; [34]): 31.6 nM
pIC50 [8]: 4
pIC50 [10]: 6.8
